# Only some compounds are listed: those with a hit (about 1.4% of all), similar ones and a draw of the others.
# thrombin 1536: human alpha-thrombin inhibitors, primary screen, counter-screen for coagulation protease inhibitor project, biochemical, 1536-well, fluorogenic AMC substrate. Prothrombin (Homo sapiens), P00734. Boc-VPR-AMC fluorogenic substrate cleavage. inhibition, % at 5 µM. 220,000 compounds, 0.26% hits. AID 1046, 2008;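 active = inhibition at or above 40%; inactive = inhibition below 40%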;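 also: 0% = enzyme with no compound and 100% = wells without enzyme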
#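 Material: Human alpha-thrombin protein | Buffer or medium: pH 7.5 Tris-saline with Tween 20 | Reagent: Boc-VPR-AMC substrate, 15 µM final | Schedule: Reaction at ambient temperature | Detection: AMC fluorescence at 355 nm excitation and 460 nm emission | Evaluation: Percent inhibition scaled between no-compound controls and no-enzyme blanks | Controls: no-compound enzyme wells and no-enzyme blanks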
# FXIIa inh: human FXIIa protease inhibitors, primary screen, biochemical, 1536-well | Coagulation factor XII (Homo sapiens), P00748 | purified FXIIa, Boc-QGR-AMC fluorogenic substrate, 2 h | inhibition, % at 5 µM | 220,000 compounds, 0.3% hits | AID 800, 2007; in the data active = inhibition above about 40%;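 also: 0% = enzyme with no compound and 100% = blank without enzyme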
# Target sequence (P00748 20-372 limits assumed): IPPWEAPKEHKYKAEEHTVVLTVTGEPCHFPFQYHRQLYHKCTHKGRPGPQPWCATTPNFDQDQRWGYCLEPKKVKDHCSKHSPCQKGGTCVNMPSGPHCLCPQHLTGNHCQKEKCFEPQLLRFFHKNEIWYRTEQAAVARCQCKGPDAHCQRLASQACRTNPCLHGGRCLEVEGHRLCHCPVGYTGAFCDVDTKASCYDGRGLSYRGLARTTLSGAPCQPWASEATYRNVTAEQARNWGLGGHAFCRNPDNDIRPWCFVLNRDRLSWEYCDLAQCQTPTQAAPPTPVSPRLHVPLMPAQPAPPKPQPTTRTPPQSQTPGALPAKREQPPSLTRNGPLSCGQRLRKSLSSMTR
# Target sequence (P00748 373-615 limits assumed): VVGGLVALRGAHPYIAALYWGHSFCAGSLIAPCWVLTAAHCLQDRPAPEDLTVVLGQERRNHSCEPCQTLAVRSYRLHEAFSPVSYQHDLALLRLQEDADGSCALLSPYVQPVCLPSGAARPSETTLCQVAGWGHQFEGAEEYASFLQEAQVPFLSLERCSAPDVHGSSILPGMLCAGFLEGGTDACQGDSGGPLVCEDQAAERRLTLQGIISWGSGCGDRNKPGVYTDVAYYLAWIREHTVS
# Calpain2 inh: inhibitors of pig calpain II, primary screen, biochemical, fluorogenic peptide substrate, 1536-well; AID 1236, 2008; purified calpain II, 30 min; 220,000 compounds, 0.37% hits; inhibition, % at 16 µM;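 active = inhibition above about 50%, limit read from the data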
# KLK5 inh: human KLK5 protease inhibitors, primary screen, biochemical, 1536-well; inhibition, % at 5 µM; Kallikrein-5 (Homo sapiens), Q9Y337; 210,000 compounds, 0.59% hits; recombinant hK5, fluorogenic AMC substrate cleavage;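 active = inhibition of 40% or more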;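 also: 0% = enzyme controls without compound and 100% = no-enzyme blanks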
# FXIa inh: human FXIa protease inhibitors, primary screen, biochemical, 1536-well | AID 798, 2007 | 220,000 compounds, 0.14% hits | inhibition, % at 5 µM | purified FXIa, Boc-Glu-Ala-Arg-AMC fluorogenic substrate;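 active = inhibition of at least 40%; inactive = inhibition below 40%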;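 also: fluorescence of freed AMC excited at 355 nm; 0% = enzyme without compound and 100% = no enzyme blank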
# The depositor's hits bear a star; i = inactive; nt = no result given.
SMILES,thrombin 1536,FXIIa inh,Calpain2 inh,KLK5 inh,FXIa inh
CCOc1ccccc1/C=C(\NC(=O)c1ccccc1)C(=O)NCCC(=O)O,-3,17,0,-11,8
CCCC(CCC)C(=O)NNc1cc(=O)c2c(=O)n(C)c(=O)n(C)c2[nH]1,-9,13,-6,-3,-5
Cn1c(N)c(C(=O)COC(=O)c2ccccn2)c(=O)n(C)c1=O,-6,3,-3,0,-3
N/C(=N\OC(=O)Cc1ccccc1[N+](=O)[O-])c1cccnc1,1,9,-15,-5,-5
CCCOC(=O)c1ccc(Oc2cn[nH]c2-c2ccc(OCC(=O)NN)cc2O)cc1,13,30,26,41*,43*
CC(=O)N/C(=C\c1ccccc1)C(=O)NC(C)C(=O)O (configuration not stated),-4,0,8,-9,-13
O=C(O)CCCC(=O)N1CCN(C(c2ccccc2)c2ccccc2)CC1,16,6,15,52*,7
Cc1nnc2ccc(-c3ccc(NC(=O)c4ccco4)cc3)nn12,-4,5,-127,3,4
CCOC(=O)CC1Sc2ccccc2NC1=S (configuration not stated),-7,0,24,80*,4
COc1ccc(NC(=O)CCC(=O)N/N=C/c2ccncc2)cc1,1,18,-4,1,-1
COc1cccc(C(=O)Nc2cccc(C(C)=O)c2)c1,-4,8,23,-9,8
CC(C(=O)Nc1ccccc1Oc1ccccc1)c1ccccc1 (configuration not stated),2,12,52*,-6,6
COc1ccc(/C=C/C(=O)NCC(=O)N/N=C(\C)Cc2ccccc2)cc1,3,10,5,4,4
O=C(c1cccnc1)n1nc(-c2ccco2)nc1NCc1cccs1,97*,8,16,0,2
CC(C)c1ccc(-c2noc(C3CCCN(C(=O)c4ccc(F)cc4F)C3)n2)cc1 (configuration not stated),61*,3,77*,-10,-10
CC(C)CCNS(=O)(=O)c1ccc(-c2ccc(S(=O)(=O)NCCC(C)C)cc2)cc1,-12,5,-6,-35,5
CCOC(=O)CSC1=C(C#N)C(c2ccco2)C(C(=O)Nc2cccc(C(F)(F)F)c2)=C(C)N1 (configuration not stated),-5,6,7,-4,1
Cc1nn(Cc2ccc(C(=O)Nc3ccccc3C(F)(F)F)o2)c(C)c1Br,-6,1,-10,28,-5
CCN(CC)S(=O)(=O)c1ccc2c(c1)c(=O)c(C(=O)NCc1ccc3c(c1)OCO3)cn2C,64*,14,-55,-3,7
N=c1c(C(=O)NCc2ccco2)cc2c(=O)n3ccccc3nc2n1CCc1ccccc1,1,8,-284,-27,6
Cc1csc(SCC(=O)NCc2ccccc2Cl)n1,48*,21,30,35,26
CCOC(=O)Cn1nc(C)c(NC(=O)COc2ccc([N+](=O)[O-])c(C)c2)c1C,3,4,14,-10,-2
Clc1ccc(-c2ccccc2)nn1,-6,5,1,45*,-9
O=C(Oc1ccc2c3c(c(=O)oc2c1)CCC3)c1ccco1,24,71*,i,-10,33
CC1CCCCN1C(=O)CSc1nnc(-c2ccco2)n1CC1CCCO1 (configuration not stated),-3,13,-7,1,3
SMILES,thrombin 1536,FXIIa inh,Calpain2 inh,KLK5 inh,FXIa inh
Cc1ccc(N2CC(C(=O)N3CCCc4ccccc43)CC2=O)cc1 (configuration not stated),-8,25,5,0,23
O=C1NC(=Nc2ccccc2)S/C1=C/c1cccs1,6,45*,106*,26,33
Clc1cccc2sc(N3CCCC3)nc12,12,10,26,109*,8
COc1cc(C(=O)Nc2ccc3c(c2)OCCO3)ccc1OC(C)C,34,-2,8,63*,9
Cc1nc(SCC(=O)O)n[nH]1,-5,5,-4,-3,-4
COc1ccc(/C=C/C(=O)NC(=S)Nc2ccc(C(=O)O)cc2)cc1,-5,4,74*,-13,5
S=C(NCc1ccco1)N/N=C/c1ccccc1Cl,-9,14,46,-15,7
CCOC(=O)Cn1c(=O)oc2cc(S(=O)(=O)NCCc3ccc(C)cc3)ccc21,57*,18,-6,58*,22
Cc1ccccc1N(C(=O)Cc1cccs1)C(C(=O)NCC1CCCO1)c1cccnc1 (configuration not stated),-7,-2,1,40,-11
Cc1ccc(Cn2c(=N)c(C(=O)NCc3ccco3)cc3c(=O)n4ccccc4nc32)cc1,20,19,-183,41*,13
CNC(=O)/C(C#N)=C/c1cc(C)n(-c2ccc(N3CCOCC3)cc2)c1C,-7,2,-6,44*,-9
CN1CCN(S(=O)C23CC4CC(CC(C4)C2)C3)CC1 (configuration not stated),-1,6,-11,4,1
O=C(CN(Cc1ccccc1F)C(=O)Cn1nnc(-c2cccs2)n1)NCC1CCCO1 (configuration not stated),19,0,7,53*,-3
CC1CCN(c2cc(N3CCOCC3)c([N+](=O)[O-])cc2F)CC1,7,28,16,8,18
CCOc1cc(/C=N/NC(=O)c2ccncc2)cc(Cl)c1OS(C)(=O)=O,-4,13,16,4,7
CCCCCCCCCc1nc2sc3c(c2c(=O)n1NC(=O)c1ccccc1[N+](=O)[O-])CC(C)(C)OC3,3,24,-21,2,3
CCOc1cc2c(C#N)c(N3CCOCC3)nc(N)c2c(N)n1,2,0,i,110*,-3
Cc1ccc(NC(=O)CCl)c(C)c1,12,17,10,13,9
CCN(CC)c1cc(C)c2cc(NC(=O)CNC(C)=O)ccc2n1,0,-7,nt,142*,-8
Nc1n[nH]c(N)c1N=Nc1ccc(F)cc1,23,4,51*,4,-5
O=C(c1ccc(Cl)cc1)[C@@H]1[C@@H]2C(=O)N(c3cccc4ccccc34)C(=O)[C@@H]2C2c3ccccc3C=NN21 (some centres not stated),-4,1,-37,0,0
